Experimental data taken from article PMC3582828 (European journal of medicinal chemistry, 2012).

How the values were obtained:
PDE5 = PDE5 (Homo sapiens, UniProt O76074); test: PDE enzyme assay; assay type: biochemical; details: ratio IC50 PDE5 / IC50 PDE5
APP/PS1 mice = test: 2-day radial arm water maze; assay type: in vivo, APP/PS1 mouse; details: 3 mg/kg, i.p., for 3 weeks; 3–4 month old APP/PS1 mice; vehicle ~3 errors
PDE2 = PDE2 (Homo sapiens, UniProt O00408); test: PDE enzyme assay; assay type: biochemical; details: selectivity ratio IC50 PDE2 / IC50 PDE5
PDE10 = PDE10 (Homo sapiens, UniProt Q9Y233); test: PDE enzyme assay; assay type: biochemical; details: selectivity ratio IC50 PDE10 / IC50 PDE5
PDE7 = test: PDE enzyme assay; assay type: biochemical; details: for IC50: read-out: PDE7 IC50, Data obtained by BPS Bioscience; for PDEX/PDE5 (PDE7): selectivity ratio IC50 PDE7 / IC50 PDE5
Outline: (§1)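 Each PDE was incubated at room temperature for 60 min in PDE assay buffer with 100 nM FAM-cGMP or FAM-cAMP substrate, 0.125 ng enzyme and test compound. A 1:100 binding-agent solution was then added for 60 min at room temperature.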

PDE11 = PDE11 (Homo sapiens, UniProt Q9HCR9); test: PDE enzyme assay; assay type: biochemical; details: selectivity ratio IC50 PDE11 / IC50 PDE5
PDE3 = test: PDE enzyme assay; assay type: biochemical; details: for IC50: read-out: PDE3 IC50, Data obtained by BPS Bioscience; for PDEX/PDE5 (PDE3): selectivity ratio IC50 PDE3 / IC50 PDE5
Outline: as §1

[1] = Pharmacokinetics in mouse brain tissue and plasma; assay type: in vivo, male BALB/c mice
Outline: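 Test compound was dosed at 50 mg/kg p.o. in 0.05% aqueous methylcellulose. Plasma (retro-orbital blood, heparin) and brain were taken at 0, 0.25, 0.5, 1, 2 and 4 h, with 3 mice per time point. Brain was rinsed in cold saline and homogenised in methanol. LC/MS/MS used an internal standard and 1/x2-weighted linear regression. Penetration was expressed as brain/plasma Cmax and AUC ratios.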

[2] = test system: LTP in slices from APP/PS1 mice; test: LTP in hippocampal slices from APP/PS1 mice; set-up: species or system APP/PS1 mouse; details: 50 nM through bath solution for 10 min prior to θ-burst
PDE9 = PDE9 (Homo sapiens, UniProt O76083); test: PDE enzyme assay; assay type: biochemical; details: selectivity ratio IC50 PDE9 / IC50 PDE5
PDE1 = test: PDE enzyme assay; assay type: biochemical; details: for IC50: read-out: PDE1 IC50, Data obtained by BPS Bioscience; for PDEX/PDE5 (PDE1): selectivity ratio IC50 PDE1 / IC50 PDE5
Outline: as §1

PDE4 = test: PDE enzyme assay; assay type: biochemical; details: for IC50: read-out: PDE4 IC50, Data obtained by BPS Bioscience; for PDEX/PDE5 (PDE4): selectivity ratio IC50 PDE4 / IC50 PDE5
Outline: as §1

PDE8 = test: PDE enzyme assay; assay type: biochemical; details: selectivity ratio IC50 PDE8 / IC50 PDE5

PDE11, sequence (Q9HCR9 whole entry): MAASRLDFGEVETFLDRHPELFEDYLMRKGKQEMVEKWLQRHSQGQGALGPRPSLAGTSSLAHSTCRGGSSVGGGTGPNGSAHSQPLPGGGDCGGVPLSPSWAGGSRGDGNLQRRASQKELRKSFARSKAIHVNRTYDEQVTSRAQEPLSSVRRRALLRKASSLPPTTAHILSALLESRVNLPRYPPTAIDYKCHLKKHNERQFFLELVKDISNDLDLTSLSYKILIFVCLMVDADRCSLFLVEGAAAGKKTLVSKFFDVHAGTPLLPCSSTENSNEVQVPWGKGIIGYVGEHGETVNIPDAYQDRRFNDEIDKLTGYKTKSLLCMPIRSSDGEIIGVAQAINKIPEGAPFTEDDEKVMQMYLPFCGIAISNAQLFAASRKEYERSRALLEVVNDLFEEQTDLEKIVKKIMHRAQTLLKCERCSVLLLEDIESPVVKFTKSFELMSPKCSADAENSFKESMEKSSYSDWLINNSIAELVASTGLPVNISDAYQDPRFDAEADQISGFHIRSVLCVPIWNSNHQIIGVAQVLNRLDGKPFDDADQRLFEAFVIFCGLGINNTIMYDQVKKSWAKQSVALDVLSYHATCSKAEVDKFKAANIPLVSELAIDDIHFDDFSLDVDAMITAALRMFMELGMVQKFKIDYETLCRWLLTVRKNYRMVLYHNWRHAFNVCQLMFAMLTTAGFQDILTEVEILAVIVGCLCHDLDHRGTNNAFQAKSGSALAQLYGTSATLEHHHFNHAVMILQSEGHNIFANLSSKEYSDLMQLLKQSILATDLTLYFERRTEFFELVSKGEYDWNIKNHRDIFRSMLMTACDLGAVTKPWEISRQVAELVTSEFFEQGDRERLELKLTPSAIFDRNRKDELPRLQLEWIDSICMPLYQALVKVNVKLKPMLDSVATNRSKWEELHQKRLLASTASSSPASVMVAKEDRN
PDE2, sequence (O00408 whole entry): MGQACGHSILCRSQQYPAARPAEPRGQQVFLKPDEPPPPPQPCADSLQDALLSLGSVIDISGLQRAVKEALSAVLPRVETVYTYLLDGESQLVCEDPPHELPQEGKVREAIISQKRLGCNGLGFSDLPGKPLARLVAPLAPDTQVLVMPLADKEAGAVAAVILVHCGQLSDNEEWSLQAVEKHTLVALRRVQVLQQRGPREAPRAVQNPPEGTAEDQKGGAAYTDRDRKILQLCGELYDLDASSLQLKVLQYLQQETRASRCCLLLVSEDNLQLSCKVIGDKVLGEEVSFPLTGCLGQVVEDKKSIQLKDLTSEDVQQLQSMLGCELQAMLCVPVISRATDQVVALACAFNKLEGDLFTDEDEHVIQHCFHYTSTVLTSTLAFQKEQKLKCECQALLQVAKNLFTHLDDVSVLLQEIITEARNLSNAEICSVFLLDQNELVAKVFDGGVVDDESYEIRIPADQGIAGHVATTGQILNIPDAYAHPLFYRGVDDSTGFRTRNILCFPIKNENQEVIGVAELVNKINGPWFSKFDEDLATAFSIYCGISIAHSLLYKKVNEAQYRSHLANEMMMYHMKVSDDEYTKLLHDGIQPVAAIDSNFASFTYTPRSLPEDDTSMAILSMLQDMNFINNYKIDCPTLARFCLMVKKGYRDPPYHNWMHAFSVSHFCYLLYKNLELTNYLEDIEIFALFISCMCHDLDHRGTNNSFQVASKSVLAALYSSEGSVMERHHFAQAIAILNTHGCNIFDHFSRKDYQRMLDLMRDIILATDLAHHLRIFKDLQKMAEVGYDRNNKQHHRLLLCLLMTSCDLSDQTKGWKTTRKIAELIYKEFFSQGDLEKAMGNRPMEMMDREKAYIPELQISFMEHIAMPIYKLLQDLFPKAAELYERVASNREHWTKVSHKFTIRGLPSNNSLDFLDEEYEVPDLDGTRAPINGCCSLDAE
PDE10, sequence (Q9Y233 whole entry): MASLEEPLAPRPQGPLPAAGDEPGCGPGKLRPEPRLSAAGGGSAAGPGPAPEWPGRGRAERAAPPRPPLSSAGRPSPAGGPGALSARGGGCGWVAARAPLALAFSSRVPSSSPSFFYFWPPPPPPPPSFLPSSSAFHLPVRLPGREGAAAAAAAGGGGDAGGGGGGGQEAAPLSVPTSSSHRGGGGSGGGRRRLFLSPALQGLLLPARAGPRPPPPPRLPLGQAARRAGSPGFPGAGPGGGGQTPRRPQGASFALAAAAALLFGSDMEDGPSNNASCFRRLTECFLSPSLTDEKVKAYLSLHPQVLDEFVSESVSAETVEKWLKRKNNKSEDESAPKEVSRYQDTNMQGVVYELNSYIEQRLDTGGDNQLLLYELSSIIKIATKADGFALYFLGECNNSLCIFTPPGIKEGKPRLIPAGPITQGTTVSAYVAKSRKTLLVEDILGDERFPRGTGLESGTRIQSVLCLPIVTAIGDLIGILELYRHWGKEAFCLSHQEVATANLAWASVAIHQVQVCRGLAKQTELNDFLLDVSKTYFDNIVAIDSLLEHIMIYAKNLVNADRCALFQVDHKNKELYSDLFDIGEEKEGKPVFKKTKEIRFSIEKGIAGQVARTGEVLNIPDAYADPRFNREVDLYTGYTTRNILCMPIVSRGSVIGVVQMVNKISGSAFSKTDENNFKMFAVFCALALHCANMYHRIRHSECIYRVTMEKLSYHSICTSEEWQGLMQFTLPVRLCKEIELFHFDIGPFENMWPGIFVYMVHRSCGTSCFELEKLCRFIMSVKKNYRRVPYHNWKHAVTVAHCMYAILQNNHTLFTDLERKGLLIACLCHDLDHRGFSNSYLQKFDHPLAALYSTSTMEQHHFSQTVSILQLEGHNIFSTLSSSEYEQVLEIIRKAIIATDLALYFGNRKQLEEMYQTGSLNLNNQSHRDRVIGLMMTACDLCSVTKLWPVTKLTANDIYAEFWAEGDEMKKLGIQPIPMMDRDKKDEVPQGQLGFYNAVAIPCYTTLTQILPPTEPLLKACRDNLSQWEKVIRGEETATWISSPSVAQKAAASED
PDE9, sequence (O76083 whole entry): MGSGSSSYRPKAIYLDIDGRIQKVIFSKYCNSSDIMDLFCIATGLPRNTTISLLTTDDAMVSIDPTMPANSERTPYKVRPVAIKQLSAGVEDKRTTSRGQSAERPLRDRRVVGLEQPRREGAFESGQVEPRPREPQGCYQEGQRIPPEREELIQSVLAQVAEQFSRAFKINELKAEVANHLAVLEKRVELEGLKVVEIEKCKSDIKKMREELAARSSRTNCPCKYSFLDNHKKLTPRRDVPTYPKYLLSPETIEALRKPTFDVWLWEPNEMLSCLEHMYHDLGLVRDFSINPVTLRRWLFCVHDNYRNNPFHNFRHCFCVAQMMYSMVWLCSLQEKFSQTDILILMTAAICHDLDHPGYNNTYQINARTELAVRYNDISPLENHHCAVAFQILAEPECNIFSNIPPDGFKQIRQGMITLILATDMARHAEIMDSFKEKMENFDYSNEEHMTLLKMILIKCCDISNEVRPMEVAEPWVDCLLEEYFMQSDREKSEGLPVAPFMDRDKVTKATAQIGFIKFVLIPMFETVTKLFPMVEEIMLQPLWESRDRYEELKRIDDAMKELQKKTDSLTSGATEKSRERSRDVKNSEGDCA

Row | Structure (SMILES) | PDEX/PDE5 (PDE5) (PDE5) | Errors in the 2-day RAWM test (APP/PS1 mice) | PDEX/PDE5 (PDE2) (PDE2) | PDEX/PDE5 (PDE10) (PDE10) | IC50 (PDE7) | PDEX/PDE5 (PDE7) (PDE7) | PDEX/PDE5 (PDE11) (PDE11) | IC50 (PDE3) | PDEX/PDE5 (PDE3) (PDE3) | Blood brain barrier penetration [1] | Effect on LTP in WT slices [2] | PDEX/PDE5 (PDE9) (PDE9) | IC50 (PDE1) | PDEX/PDE5 (PDE1) (PDE1) | IC50 (PDE4) | PDEX/PDE5 (PDE4) (PDE4) | PDEX/PDE5 (PDE8) (PDE8)
1 | COc1ccc(CNc2c(CO)cnc3c(C4CC4)cc(C#N)cc23)cc1Cl [7a, 4-[(3-chloro-4-methoxybenzyl)amino]-8-cyclopropyl-3-(hydroxymethyl) quinoline-6-carbonitrile] | 1 | less than 2 errors | >10^4 | >10^4 | > 10 µM | >10^4 | >10^4 | > 10 µM | >10^4 | readily crosses the blood brain barrier | no effect | >10^4 | > 10 µM | >10^4 | > 10 µM | >10^4 | >10^4
2 | COc1ccc(CNc2c(CO)cnc3c(N(C)C)cc(C#N)cc23)cc1Cl [7b, 4-[(3-chloro-4-methoxybenzyl)amino]-8-(N,N-dimethylamino)-3-(hydroxymethyl) quinoline-6-carbonitrile] | 1 | – | >10^4 | >10^4 | > 10 µM | >10^4 | >10^4 | > 10 µM | >10^4 | – | – | >10^4 | > 10 µM | >10^4 | > 10 µM | >10^4 | >10^4
